Source: ChEMBL document CHEMBL3046679, “Design, synthesis, and biological activities of arylmethylamine substituted chlorotriazine and methylthiotriazine compounds” (J Agric Food Chem, 2011)
Active and inactive are the calls of the source.

Columns and labels:
Phytophthora infestans [1] = experiment: Fungicidal activity against Phytophthora infestans assessed as inhibition of mycelia growth at 200 ppm; type: functional, organism-based
Puccinia triticina [2] = experiment: Fungicidal activity against Puccinia triticina assessed as inhibition of disease development in compound treated leaf pieces at 200 ppm relative to untreated control (wheat-preventative); type: functional
In short: (§1)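 Preventative leaf-piece test on host tissue (tomato, vine, wheat or barley). Formulated compound applied at 200, 60 and 20 ppm before spore inoculation. Disease scored 3–9 days after inoculation, depending on the pathogen, as percent inhibition of disease development versus untreated controls. Values are the mean across replicates.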

Phytophthora infestans [3] = experiment: Fungicidal activity against Phytophthora infestans assessed as inhibition of disease development in compound treated leaf pieces at 20 ppm relative to untreated control (tomato-preventative); type: functional; in short: as §1
Heliothis virescens = experiment: Insecticidal activity against Lepidoptera Heliothis virescens (tobacco budworm) assessed as mortality at 1000 ppm by leaf-disk assay; type: functional, organism-based
In short: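 Leaf-disk assay at 1000 ppm, three replicates. Plates kept 5–9 days in controlled-environment cabinets. Mortality judged against untreated wells: 99 for significant mortality, 0 otherwise. Values are the mean of three; thiamethoxam and indoxacarb used as positive controls.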

Botrytis cinerea = experiment: Fungicidal activity against Botryotinia fuckeliana assessed as inhibition of mycelia growth at 2 ppm; type: functional, organism-based
In short: (§2)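 Mycelial growth test in 96-well plates: compound incorporated into artificial growth medium at 2 ppm, two replicates per rate. Each well scored 99 for complete, 55 for partial or 0 for no inhibition. Values are the mean across replicates; azoxystrobin and prochloraz used as positive controls.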

[4] = tested on: Blumeria graminis f. sp. tritici; experiment: Fungicidal activity against Blumeria graminis f. sp. tritici assessed as inhibition of disease development in compound treated leaf pieces at 200 ppm relative to untreated control (wheat-preventative); type: functional
[5] = tested on: Blumeria graminis f. sp. tritici; experiment: Fungicidal activity against Blumeria graminis f. sp. tritici assessed as inhibition of disease development in compound treated leaf pieces at 60 ppm relative to untreated control (wheat-preventative); type: functional
Poa annua = experiment: Herbicidal activity against Poa annua assessed as growth inhibition at 32 ppm by 96-well plate test; type: functional; conditions: read-out: GI
In short: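 96-well plate herbicide screen: Arabidopsis thaliana at 10 ppm and Poa annua at 32 ppm, two replicates. Plates incubated seven days in a controlled-environment cabinet. Each replicate scored 0 (no visible effect) or 99 (herbicidal effect); values are the mean of the two. Atrazine used as reference.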

Fusarium graminearum = experiment: Fungicidal activity against Fusarium graminearum assessed as inhibition of mycelia growth at 2 ppm; type: functional, organism-based; in short: as §2
Phytophthora infestans [6] = experiment: Fungicidal activity against Phytophthora infestans assessed as inhibition of disease development in compound treated leaf pieces at 200 ppm relative to untreated control (tomato-preventative); type: functional; in short: as §1
Alternaria solani [7] = experiment: Fungicidal activity against Alternaria solani assessed as inhibition of mycelia growth at 2 ppm; type: functional, organism-based; in short: as §2
Pyrenophora teres [8] = experiment: Fungicidal activity against Pyrenophora teres assessed as inhibition of disease development in compound treated leaf pieces at 60 ppm relative to untreated control (barley-preventative); type: functional; in short: as §1
Echinochloa crus-galli = experiment: Herbicidal activity against Echinochloa crus-galli (barnyard grass) at 1.5 kg/ha postemergence treatment measured after 10 days by glasshouse test; type: functional; conditions: post-emergence, 240 h
In short: (§3)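 Glasshouse pre/postemergence test, each treatment in triplicate. Above-ground fresh weight measured 10 days after treatment. Result expressed as percent inhibition versus control, from 0 (no control) to 100 (complete control); glyphosate used as positive control.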

Puccinia triticina [9] = experiment: Fungicidal activity against Puccinia triticina assessed as inhibition of disease development in compound treated leaf pieces at 60 ppm relative to untreated control (wheat-curative); type: functional
In short: (§4)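 Curative wheat leaf-piece test against Puccinia triticina. Leaf pieces inoculated with spores first, then treated with formulated compound at 200, 60 or 20 ppm. Disease scored 3–9 days after inoculation as percent inhibition versus untreated controls. Values are the mean across replicates.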

Phytophthora infestans [10] = experiment: Fungicidal activity against Phytophthora infestans assessed as inhibition of disease development in compound treated leaf pieces at 60 ppm relative to untreated control (tomato-preventative); type: functional; in short: as §1
Uromyces viciae-fabae = experiment: Fungicidal activity against Uromyces viciae-fabae assessed as inhibition of mycelia growth at 100 ppm; type: functional, organism-based
In short: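 Leaf-piece assay on bean at 100 ppm, with compound applied before spore inoculation and two replicates. Each well scored 99 for complete inhibition, 55 for partial and 0 for none; value is the mean score across replicates.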

Puccinia triticina [11] = experiment: Fungicidal activity against Puccinia triticina assessed as inhibition of disease development in compound treated leaf pieces at 20 ppm relative to untreated control (wheat-preventative); type: functional; in short: as §1
Parastagonospora nodorum = experiment: Fungicidal activity against Phaeosphaeria nodorum assessed as inhibition of disease development in compound treated leaf pieces at 200 ppm relative to untreated control (wheat preventative); type: functional
In short: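 Wheat leaf pieces treated with formulated compound (200, 60 and 20 ppm) before inoculation with pathogen spores. Disease development assessed 3–9 days after inoculation, depending on the assay. Scored as percent inhibition relative to untreated controls; value is the mean across replicates.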

Alternaria solani [12] = experiment: Fungicidal activity against Alternaria solani assessed as inhibition of disease development in compound treated leaf pieces at 200 ppm relative to untreated control (tomato-preventative); type: functional; in short: as §1
Pyrenophora teres [13] = experiment: Fungicidal activity against Pyrenophora teres assessed as inhibition of disease development in compound treated leaf pieces at 200 ppm relative to untreated control (barley-preventative); type: functional; in short: as §1
Pythium dissimile = experiment: Fungicidal activity against Pythium dissimile assessed as inhibition of mycelia growth at 2 ppm; type: functional, organism-based; in short: as §2
Brassica napus [14] = experiment: Herbicidal activity against Brassica napus (oilseed rape) at 1.5 kg/ha preemergence treatment measured after 10 days by glasshouse test; type: functional; conditions: pre-emergence, 240 h; in short: as §3
Brassica napus [15] = experiment: Herbicidal activity against Brassica napus (oilseed rape) at 1.5 kg/ha postemergence treatment measured after 10 days by glasshouse test; type: functional; conditions: post-emergence, 240 h; in short: as §3
Plasmopara viticola [16] = experiment: Fungicidal activity against Plasmopara viticola assessed as inhibition of disease development in compound treated leaf pieces at 20 ppm relative to untreated control (grapevine-preventative); type: functional; in short: as §1
Alternaria solani [17] = experiment: Fungicidal activity against Alternaria solani assessed as inhibition of disease development in compound treated leaf pieces at 60 ppm relative to untreated control (tomato-preventative); type: functional; in short: as §1
Digitaria sanguinalis = experiment: Herbicidal activity against Digitaria sanguinalis (hairy crabgrass) assessed as growth inhibition at 1 kg/ha postemergence treatment by glasshouse test; type: functional; conditions: post-emergence, read-out: GI
In short: (§5)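 Glasshouse screen with pre- or postemergence application at 1.0 kg/ha. Result given as percent inhibition of plant growth; norflurazon and glyphosate used as controls.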

Alternaria solani [18] = experiment: Fungicidal activity against Alternaria solani assessed as inhibition of disease development in compound treated leaf pieces at 20 ppm relative to untreated control (tomato-preventative); type: functional; in short: as §1
Puccinia triticina [19] = experiment: Fungicidal activity against Puccinia triticina assessed as inhibition of disease development in compound treated leaf pieces at 20 ppm relative to untreated control (wheat-curative); type: functional; in short: as §4
Pyrenophora teres [20] = experiment: Fungicidal activity against Pyrenophora teres assessed as inhibition of disease development in compound treated leaf pieces at 20 ppm relative to untreated control (barley-preventative); type: functional; in short: as §1
Amaranthus retroflexus [21] = experiment: Herbicidal activity against Amaranthus retroflexus assessed as growth inhibition at 1 kg/ha preemergence treatment by glasshouse test; type: functional; conditions: pre-emergence, read-out: GI; in short: as §5
Amaranthus retroflexus [22] = experiment: Herbicidal activity against Amaranthus retroflexus assessed as growth inhibition at 1 kg/ha postemergence treatment by glasshouse test; type: functional; conditions: post-emergence, read-out: GI; in short: as §5
Plasmopara viticola [23] = experiment: Fungicidal activity against Plasmopara viticola assessed as inhibition of disease development in compound treated leaf pieces at 60 ppm relative to untreated control (grapevine-preventative); type: functional; in short: as §1

CC(C)Nc1nc(Cl)nc(NCc2ccc(F)cc2)n1
20%: inhibition at 60 ppm [5] | inhibition at 20 ppm (Puccinia triticina [19]) | inhibition at 60 ppm (Plasmopara viticola [23])
100%: inhibition at 200 ppm (Puccinia triticina [2]) | inhibition at 60 ppm (Puccinia triticina [9]) | inhibition at 1500 g/ha (Brassica napus [14]) | inhibition at 1500 g/ha (Brassica napus [15]) | inhibition of growth at 1000 g/ha (Amaranthus retroflexus [21]) | inhibition of growth at 1000 g/ha (Amaranthus retroflexus [22])
0%: inhibition at 20 ppm (Phytophthora infestans [3]) | inhibition of growth at 32 ppm (Poa annua) | inhibition at 200 ppm (Phytophthora infestans [6]) | inhibition at 60 ppm (Pyrenophora teres [8]) | inhibition at 60 ppm (Phytophthora infestans [10]) | inhibition at 20 ppm (Puccinia triticina [11]) | inhibition at 200 ppm (Alternaria solani [12]) | inhibition at 200 ppm (Pyrenophora teres [13]) | inhibition at 20 ppm (Plasmopara viticola [16]) | inhibition at 60 ppm (Alternaria solani [17]) | inhibition of growth at 1000 g/ha (Digitaria sanguinalis) | inhibition at 20 ppm (Alternaria solani [18]) | inhibition at 20 ppm (Pyrenophora teres [20])
75.7%: inhibition at 1500 g/ha (Echinochloa crus-galli)
active: inhibition (Botrytis cinerea) | inhibition (Uromyces viciae-fabae)
inactive: inhibition (Phytophthora infestans [1]) | mortality (Heliothis virescens) | inhibition (Fusarium graminearum) | inhibition (Alternaria solani [7]) | inhibition (Pythium dissimile)
70%: inhibition at 200 ppm [4] | inhibition at 200 ppm (Parastagonospora nodorum)
